Screens as filed in PubChem.
Rows were chosen to be rich in hits. Some 3.7% of all compounds tested hit in one or more screens of this group.
Kir21 block: inhibitors of mouse Kir2.1 inward-rectifier potassium channel. Inward rectifier potassium channel 2 (Mus musculus), P35561. HEK293-Kir2.1, FluxOR thallium flux fluorescence; stronger effect = lower value. B-score at 10 µM. actives 0.85% (n = 310,000);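 active means fluorescence ratio B-score at or below minus 3 SD of library scores, with starting-brightness B-score within 2 SD, cut at about -4.2 in these data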;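 further: channel flux triggered by added potassium and thallium sulfate stimulus; B-score of peak minus minimum fluorescence over baseline after thallium stimulus; more negative B-score means stronger Kir2.1 block with less thallium influx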
KCNQ1 act: potentiators or activators of KCNQ1 channel, primary screen, cell-based, thallium flux, high-throughput; Potassium voltage-gated channel subfamily KQT member 1 (Homo sapiens), P51787; CHO-K1 KCNQ1, thallium flux FluxOR fluorescence; stronger effect = higher value; B-score at 10 µM; actives 0.35% (n = 310,000);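 active means fluorescence ratio B-score, a plate-corrected score, at least three library SD, with initial intensity B-score within 5 SD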
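assay system = CHO-K1 cells stably expressing KCNQ1 | medium = assay buffer, equal DMSO in all wells | timing = 37 °C overnight plating, 90-min dark dye load, 20-min compound pretreatment | measured by = kinetic FluxOR thallium fluorescence, 10-s 1-Hz baseline, 110-s post-stimulus read | measure = fluorescence change relative to baseline, converted to B score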
KCNQ1 inh: inhibitors of human KCNQ1 channel, primary screen, cell-based, thallium flux, high-throughput; CHO-K1 KCNQ1, FluxOR thallium flux fluorescence; stronger effect = higher value; B-score at 10 µM; actives 1.3% (n = 310,000);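 active means compounds whose thallium flux B-score, printed positive for inhibition, exceeds three library SD while starting fluorescence stays within three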;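 further: channel opened by potassium depolarization with thallium stimulus after 20 min compound exposure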
KCNK3 inh: human KCNK3 channel inhibitors, primary screen, CHO cells, FluxOR thallium flux, B-score; Potassium channel subfamily K member 3 (Homo sapiens), O14649; actives 0.84% (n = 340,000); FluxOR fluorescence; stronger effect = lower value; AID 602410, 2012; B-score at 10 µM;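 active means B-score under library mean minus 4 SD, starting fluorescence ratio at most library mean plus 5 SD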;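 further: more negative B-score means stronger inhibition of thallium flux through KCNK3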
Target sequence (O14649 whole entry, looked up): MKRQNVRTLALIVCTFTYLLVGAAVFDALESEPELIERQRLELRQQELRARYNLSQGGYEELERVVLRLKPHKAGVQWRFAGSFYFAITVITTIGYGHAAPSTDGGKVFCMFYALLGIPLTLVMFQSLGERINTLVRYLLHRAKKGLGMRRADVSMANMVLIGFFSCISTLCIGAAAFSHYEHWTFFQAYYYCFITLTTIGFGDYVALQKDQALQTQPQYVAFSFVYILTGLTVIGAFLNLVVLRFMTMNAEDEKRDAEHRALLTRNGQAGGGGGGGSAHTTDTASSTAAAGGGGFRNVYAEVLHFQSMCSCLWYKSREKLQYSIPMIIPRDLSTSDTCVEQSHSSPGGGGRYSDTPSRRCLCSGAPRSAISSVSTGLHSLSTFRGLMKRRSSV
hERG rescue: hERG rescue from dofetilide block, primary screen, cell-based, CHO-hERG, FluxOR thallium flux, dofetilide IC70. dofetilide IC70 present. Voltage-gated inwardly rectifying potassium channel KCNH2 (Homo sapiens), Q12809. actives 0.51% (n = 310,000). activation (rescue from dofetilide block), less the hit threshold, % at 10 µM;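 active means activation above the mean of controls blocked by dofetilide plus 5 SD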;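 further: thallium influx through hERG after potassium depolarization seen as dye fluorescence rise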
KCNK9 inh: KCNK9 potassium channel inhibitors, primary screen, HEK293 cells, thallium flux | Potassium channel subfamily K member 9 (Homo sapiens), Q9NPC2 | actives 1.2% (n = 310,000) | FluxOR thallium flux fluorescence; stronger effect = lower value | AID 488922, 2010 | B-score at 10 µM;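 active means ratio B-score over 3 SD below the library mean, with starting fluorescence within 5 SD of its mean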;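 further: negative B-score means less thallium flux so channel inhibition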
Target sequence (Q9NPC2 whole entry, looked up): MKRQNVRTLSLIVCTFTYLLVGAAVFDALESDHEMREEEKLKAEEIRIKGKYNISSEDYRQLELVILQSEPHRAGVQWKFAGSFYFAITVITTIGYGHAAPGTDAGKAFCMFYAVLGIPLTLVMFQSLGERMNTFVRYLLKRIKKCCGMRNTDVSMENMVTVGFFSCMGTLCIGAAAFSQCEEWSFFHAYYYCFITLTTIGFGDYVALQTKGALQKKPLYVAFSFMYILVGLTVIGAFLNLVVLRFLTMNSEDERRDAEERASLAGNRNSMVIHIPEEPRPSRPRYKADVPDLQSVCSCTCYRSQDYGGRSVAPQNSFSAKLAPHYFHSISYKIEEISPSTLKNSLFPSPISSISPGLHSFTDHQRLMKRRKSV
KCNQ1 inh valid: KCNQ1 potassium channel inhibitors, confirmation, cell-based, Tl flux, duplicate; actives 93% (n = 1,600); KCNQ1 cell line, FluxOR thallium flux fluorescence; inhibition, % at 10 µM; AID 588353, 2011; shares compounds with KCNQ1 inh;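 active means primary screen active, with duplicate mean exceeding buffer control mean plus 3 SD of buffer wells, cut at about 28% in these data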;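 further: 0% = buffer control ratio and 100% = XE991 inhibitor control ratio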
CHO KCNQ1 ctr: thallium flux effects in parental CHO cells, counter-screen for KCNQ1 inhibitor project, cell-based, Tl flux. shares compounds with KCNQ1 inh. parental CHO-K1, FluxOR thallium flux fluorescence ratio; stronger effect = lower value; zero means no signal rise above baseline. fluorescence ratio (Tl flux) at 10 µM. actives 21% (n = 1,600). AID 588366, 2011;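 active means mean of duplicate thallium-flux fluorescence ratios in parental host cells more than 5 SD below the buffer control mean, cut at about 0.38 in these data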;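 further: ratio is peak minus minimum fluorescence divided by baseline fluorescence; actives read low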
KCNQ1 APC inh: KCNQ1 channel inhibitors, confirmation, orthogonal assay, cell-based, automated electrophysiology; AID 624120, 2012; KCNQ1-CHO cells, automated patch clamp current; calls only at 10 µM; shares compounds with KCNQ1 inh; actives 20% (n = 490);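 active means KCNQ1 current drop exceeding 3 SD of negative control wells, seen in both duplicate runs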;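 further: steady state current during a 2 s step from -80 to +40 mV; negative values mean current inhibition and positive values mean potentiation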
KCNQ2 spec: KCNQ2 channel inhibition, selectivity assay for KCNQ1 inhibitor project, cell-based | shares compounds with KCNQ1 inh | AID 651746, 2012 | KCNQ2 cells, FluxOR thallium flux fluorescence | inhibition, % at 10 µM | actives 71% (n = 1,600);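 active means mean percent inhibition of the KCNQ2 thallium signal more than 5 SD above the buffer-only control wells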;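 further: KCNQ2 expressed in CHO cells; 0% = buffer control wells and 100% = XE-991 inhibitor control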
KCNQ1 KCNE1 spec: KCNQ1/KCNE1 channel inhibition, selectivity assay for KCNQ1 inhibitor project, CHO-K1 cells, thallium flux, FluxOR; shares compounds with KCNQ1 inh; FluxOR thallium flux fluorescence; actives 77% (n = 1,600); inhibition, % at 10 µM;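 active means mean percent inhibition of duplicate wells above the buffer-only control mean plus 3 SD of those controls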;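 further: 0% = buffer only wells and 100% = XE-991 inhibitor control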
KCNK9 inh conf: KCNK9 potassium channel inhibitors, confirmation, HEK293 cells, thallium flux, duplicate; inhibition, % at 10 µM; FluxOR thallium flux fluorescence; actives 43% (n = 4,900); shares compounds with KCNK9 inh;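 active means thallium signal inhibited by more than 5 SD of the compound-free buffer control wells, on both duplicate plates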;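 further: 0% = assay buffer control wells without compound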
Kir21 sel: mouse Kir2.1 channel inhibition, confirmation, selectivity assay for KCNK9 modulator project, cell-based, HEK293, thallium flux; shares compounds with KCNK9 inh; Kir2.1 cells, FluxOR thallium flux fluorescence; inhibition, % at 10 µM; actives 4% (n = 4,900); AID 492993, 2010;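 active means thallium signal drop more than 5 SD beyond the mean of the no-compound control wells, seen in both duplicate plates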;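 further: signal is fluorescence rise after thallium addition divided by baseline fluorescence; plate controls were assay buffer only for no effect and full block by chlorpromazine control for full effect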
KCNK9 uninduced: thallium flux in non-induced HEK293 cells, confirmation, counter-screen for KCNK9 inhibitor project, cell-based, second counter screen, non-induced KCNK9-HEK293 | shares compounds with KCNK9 inh | FluxOR thallium flux | inhibition, % at 10 µM | actives 40% (n = 4,900) | AID 492997, 2010;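 active means thallium signal drop beyond 5 SD of the untreated control mean, on both duplicate plates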;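 further: plate controls were buffer only IC0 wells for no effect and SID17386958 at its maximal inhibitory level for full effect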
* marks the source's active call; other numbers are inactive results; i = inactive; x = no result shown; + = active, no number.

SMILES	Kir21 block	KCNQ1 act	KCNQ1 inh	KCNK3 inh	hERG rescue	KCNK9 inh	KCNQ1 inh valid	CHO KCNQ1 ctr	KCNQ2 spec	KCNQ1 KCNE1 spec	KCNK9 inh conf	Kir21 sel	KCNK9 uninduced	others
Cc1sc(NC(=O)c2ccccc2)c(C(=O)c2ccccc2)c1C	2.3	i	i	i	-10	i	x	x	x	x	i	i	i
CCCOC(=O)C(C)n1c(-c2ccccc2)nc2ccccc2c1=O (stereo not drawn)	-1.6	i	7*	i	-9	-11*	0	0.48	i	58%*	51%*	i	36%*
O=C(NCc1ccccc1)c1cccc(COc2ccc3c(c2)CCC3)c1	1.1	i	7*	i	-8	i	98*	0.39	112%*	139%*	i	i	i	KCNQ1 APC inh=+
Cc1cccc(-n2c(=S)[nH]c3sc4c(c3c2=O)CCc2ccccc2-4)c1	0.82	8*	i	i	3	i	x	x	x	x	i	i	i
Cc1cc(C)c(S(=O)(=O)c2ccccc2C)c(SCC(C)C)n1	-0.12	i	9*	i	-11	-14*	115*	0.42	112%*	95%*	50%*	i	42%*	KCNQ1 APC inh=i
NC(=O)c1ccc[n+](CC(=O)NCc2ccc(Cl)cc2)c1	0.05	i	i	i	-4	i	x	x	x	x	x	x	x
COc1ccccc1CN1CCN(S(=O)(=O)c2ccccc2)CC1	-0.36	i	i	i	2	i	x	x	x	x	i	i	i
COc1ccc2c(c1)-c1nc(NC(=O)c3cccs3)sc1CC2	0.7	i	7*	i	-11	-16*	108*	0.39	100%*	190%*	75%*	i	35%*	KCNQ1 APC inh=i
COc1ccccc1N1CCN(C(=O)CSc2nc3ccccc3nc2N2CCCCC2)CC1	-3	i	6*	i	-18	i	70*	0.52	i	99%*	i	i	i
NC(=O)NC(=O)COC(=O)c1ccc(Cl)c(S(=O)(=O)N(Cc2ccccc2)c2ccc(Cl)cc2)c1	0.09	i	i	i	-10	i	x	x	x	x	x	x	x
O=C(Nc1ccc(Oc2cccc3ccccc23)cc1)c1ccco1	1.4	i	11*	i	-12	-14*	160*	0.29*	i	+	54%*	i	31%*
Cc1ccc(CSCC(=O)Nc2ccccc2F)cc1	-0.27	i	i	i	-16	i	x	x	x	x	i	i	i
COc1cccc(CN2CCN(C(=O)c3cccc4ccccc34)CC2)c1	-0.4	i	i	i	-7	i	x	x	x	x	x	x	x
CCCN(CC(=O)Nc1cc(Cl)cc(Cl)c1)CC(=O)Nc1ccc(F)c(F)c1F	2.5	i	6*	i	-10	-13*	132*	0.33*	119%*	159%*	55%*	i	46%*
N#Cc1nc(-c2ccco2)oc1N1CCCC1	-0.31	i	i	i	-4	i	x	x	x	x	x	x	x
CCN1C(c2ccccc2)C(C)C(=O)C(C)C1c1ccccc1 (stereo not drawn)	-1.2	i	8*	i	-11	i	120*	0.42	89%*	128%*	i	i	i	KCNQ1 APC inh=i
CCCN1C(=O)C(Cc2nc3ccccc3c(=O)n2-c2ccccc2)c2ccccc21 (stereo not drawn)	0.01	i	i	i	-12	i	x	x	x	x	x	x	x
N#C/C(=C/c1ccc(N2CCOCC2)o1)c1ccc(Br)cc1	0.05	i	16*	i	-25	-12*	167*	0.26*	i	+	71%*	36%*	70%*
CCc1c(C#N)c(SCCC(=O)Nc2ccc(C)cc2)nc2c1C(=O)CC(C)(C)C2	0.04	i	7*	i	-12	i	93*	0.52	83%*	56%*	i	i	i	KCNQ1 APC inh=i
CCn1c(SCC(=O)N/N=C/C(C)=C\c2ccco2)nnc1-c1ccccc1	-0.77	i	i	i	-8	i	x	x	x	x	i	i	i
Cc1ccc(S(=O)(=O)N2CCN(Cc3ccccc3C(F)(F)F)CC2)cc1	-0.82	i	10*	i	-12	i	85*	0.41	94%*	94%*	i	i	i
CC(=O)Nc1c(O)c2cccc3c2n(c1=O)CCC3	2.5	i	i	i	-10	i	x	x	x	x	x	x	x
